Bioassay records as filed in PubChem.
Scp1 inh – Scp-1 phosphatase inhibitors, primary screen, biochemical, colorimetric, uHTS. inhibition, % at 20 µM. Recombinant Scp1, phosphopeptide, malachite green phosphate absorbance. actives 0.88% (n = 340,000). Carboxy-terminal domain RNA polymerase II polypeptide A small phosphatase 1 (Homo …;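 active = inhibition above about 50% at 20 µM, limit read from the data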;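 also: plate controls were DMSO wells with enzyme for no effect and wells lacking enzyme for full effect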
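Test system: SCP-1 phosphatase catalytic domain, residues 76-261 | Compound dosing: One concentration, 20 µM, with 1.0% DMSO | Schedule: 45 min room-temperature reaction, 5 min colour, 30 min stabiliser | Detection: Absorbance at 630 nm | Read-out basis: % inhibition of SCP-1 phosphate liberation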
SUMO1 PPI mod – modulators of SUMO1 protein-protein interactions, primary screen, biochemical, uHTS; Small ubiquitin-related modifier 1 (Homo sapiens), P63165; SUMO1 binding to a labelled peptide, TR-FRET, 1 h; inhibition, % at 20 µM; actives 0.33% (n = 360,000); AID 602429, 2012; in the data active = inhibition above about 37%
Target sequence (P63165 whole entry, looked up): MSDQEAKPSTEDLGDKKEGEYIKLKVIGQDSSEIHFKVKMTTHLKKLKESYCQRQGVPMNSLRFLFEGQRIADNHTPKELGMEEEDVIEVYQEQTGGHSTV
LMPTP block – LMPTP phosphatase inhibitors, primary screen, biochemical, fluorescence intensity, uHTS; Low molecular weight phosphotyrosine protein phosphatase (Homo sapiens), P24666; recombinant LMPTP-A, OMFP fluorogenic substrate; inhibition, % at 20 µM; actives 0.22% (n = 360,000);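 active = compounds that cut the enzyme signal by at least half of the control window in the single-dose screen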;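 also: plate controls were DMSO wells with enzyme plus substrate for no effect and substrate without enzyme for full effect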
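Test system: LMPTP-A phosphatase enzyme; input: 0.625 nM LMPTP-A final; reagent: OMFP substrate, 400 µM final; compound dosing: 20 µM single dose, 3% DMSO; incubation: 50 min dark incubation at room temperature; measured by: endpoint fluorescence intensity from OMFP dephosphorylation; measure: % inhibition relative to no-enzyme and uninhibited control wells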
DNMT1 inh – human DNMT1 methyltransferase inhibitors, primary screen, biochemical, molecular beacon, fluorescence, HinP1I cleavage, uHTS | actives 0.83% (n = 360,000) | inhibition (reported as % activation of signal), % at 10 µM; in the data active = inhibition above about 50%
STEP inh – STEP phosphatase inhibitors, primary screen, biochemical, fluorescence intensity, uHTS | Tyrosine-protein phosphatase non-receptor type 5 (Homo sapiens), P54829 | recombinant STEP, OMFP fluorogenic substrate | inhibition, % at 20 µM | actives 0.25% (n = 360,000) | AID 588621, 2011;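 active = inhibition at 20 µM, scaled per plate between control wells, above about 37%, limit read from the data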;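 also: 0% = DMSO with enzyme and substrate and 100% = substrate only without enzyme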
Target sequence (P54829 whole entry, looked up): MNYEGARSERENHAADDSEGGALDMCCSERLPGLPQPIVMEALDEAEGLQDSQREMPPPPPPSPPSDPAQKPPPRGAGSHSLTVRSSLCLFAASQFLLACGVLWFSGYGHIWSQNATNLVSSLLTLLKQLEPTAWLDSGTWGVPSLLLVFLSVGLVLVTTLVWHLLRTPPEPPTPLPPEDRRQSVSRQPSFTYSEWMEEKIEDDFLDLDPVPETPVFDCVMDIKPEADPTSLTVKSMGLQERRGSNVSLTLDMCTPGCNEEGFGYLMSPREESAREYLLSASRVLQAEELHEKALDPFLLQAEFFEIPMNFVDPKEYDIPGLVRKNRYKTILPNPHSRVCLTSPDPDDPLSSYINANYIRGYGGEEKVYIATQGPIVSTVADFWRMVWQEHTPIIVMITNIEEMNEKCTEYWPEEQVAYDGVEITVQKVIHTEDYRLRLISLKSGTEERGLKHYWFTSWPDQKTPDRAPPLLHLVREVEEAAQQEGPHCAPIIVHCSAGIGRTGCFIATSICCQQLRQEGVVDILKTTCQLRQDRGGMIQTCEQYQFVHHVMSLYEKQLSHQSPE
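Assay system: isolated STEP enzyme. Buffer or medium: pH 6.0 Bis-Tris with DTT and Tween 20. Also added: fluorogenic phosphatase substrate OMFP at 25 µM final. Dosing: 20 µM, 1% DMSO. Timing: 20 min reaction, room temperature, in the dark. Measured by: fluorescence intensity, excitation 480 nm, emission 540 nm. Evaluation: normalized % inhibition.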
An asterisk follows results filed as active; . = no result shown; + = active, no number. Compounds with a hit are over-represented: about 1.7% of the library has one in this group of screens.

SMILES	Scp1 inh	SUMO1 PPI mod	LMPTP block	DNMT1 inh	STEP inh
O=C(O)CC1(CC(=O)Nc2cccc(C(=O)O)c2)CCCC1	0.9	2.3	-1.7	1.2	-3.7
CCc1ccc(CNc2ccc(O)cc2)cc1	-3.3	74.2*	21.0	75.5*	15.0
COC(=O)COc1ccc(S(=O)(=O)Nc2ccc3c(c2)OCCO3)cc1C	-5.0	0.6	-0.7	0.0	-1.7
Cc1cc(/C=C2/SC(=S)N(c3cccc(C(F)(F)F)c3)C2=O)c(C)n1-c1cccnc1	1.6	-12.9	6.8	50.8*	2.0
O=C(CN1CCN(S(=O)(=O)c2ccc(Br)cc2)CC1)c1ccc(O)c(O)c1	4.8	-6.0	59.0*	2.5	2.6
COc1ccccc1CN1C(=NC(=O)CCC2CCCC2)SC2CS(=O)(=O)CC21 (stereo unspecified)	0.3	0.9	0.6	15.8	-2.2
O=c1oc2cc(O)ccc2cc1-c1nc2c(s1)CCc1ccccc1-2	-7.8	-7.0	0.9	+	-37.2
Cc1cccc(NS(=O)(=O)c2ccc3c(c2)NC(=O)CO3)c1C	5.8	-2.7	-1.6	-0.5	-2.7
C=C(C)C(=O)Oc1ccc(N=Nc2ccc(C)cc2)ccc1=O	85.4*	47.5*	10.1	95.4*	11.4
O=C(N/N=C/c1ccccc1[N+](=O)[O-])c1ccc2c(c1)OCCO2	-9.0	-38.6	-0.3	-1.2	2.2
CC(=O)N1CCC(=NNc2ccnc3cc(Cl)ccc23)CC1	-6.7	-0.1	-1.9	-6.3	-1.3
COC(=O)C(CC(=O)c1ccc(Cl)cc1)c1ccccc1 (stereo unspecified)	-7.6	0.0	1.4	2.5	1.6
COc1ccc(OC)c(-c2csc(NC(=O)Cn3[nH]c(=O)c4ccccc4c3=O)n2)c1	-0.7	64.0*	0.2	-6.3	4.5
N=c1c(C(=O)NCc2ccc3c(c2)OCO3)cc2c(=O)n3ccccc3nc2n1Cc1cccnc1	-2.5	-20.8	65.2*	0.2	1.6
C#CC(C)(O)C1CC(CC(=O)O)C1(C)C (stereo unspecified)	-9.5	22.7	-1.4	-0.6	-2.5
O=C(NC1CC1)C1CCN(S(=O)(=O)c2cc(Cl)ccc2Cl)CC1	-1.9	-0.7	0.4	4.6	1.2
NNc1ccc([N+](=O)[O-])c2[nH][nH]c(=O)c12	.	98.6*	84.0*	84.7*	96.2*
CCCCN1C(=O)C(=O)NC[C@@H]1CC1CCCCC1	.	44.7*	6.5	.	.
O=C(NCc1ccco1)c1ccc(S(=O)(=O)N2CCOCC2)cc1	33.4	6.8	4.6	76.3*	12.5
Cn1c(/N=C/c2c(O)ccc3ccccc23)nc2ccccc21	-4.3	81.7*	2.8	4.0	0.5
CCN(C[C@H]1N[C@@](C)(C(=O)OC)[C@H]2C(=O)N(Cc3ccccc3)C(=O)[C@@H]12)C(=O)Nc1ccc(OC)cc1	-8.0	-4.1	-0.4	-1.9	-3.7
CCN(CC)C(=O)C1=C(C)N(CCCOC)C(=O)C(CC(=O)NC2CCCC2)C1 (stereo unspecified)	.	1.9	-0.3	0.3	0.3
COc1ccc(C(=O)NCCN(C)C)c2nc3ccccc3cc12	-0.3	-19.5	0.2	56.3*	-3.1
O=C(O)CCN1C(=O)c2ccc(NC(=O)c3ccco3)cc2C1=O	2.0	-14.1	0.3	-4.3	-2.0
Oc1cc(Nc2ccncc2)cc2cccnc12	-14.5	-31.7	56.4*	-3.8	2.9
SMILES	Scp1 inh	SUMO1 PPI mod	LMPTP block	DNMT1 inh	STEP inh
COc1ccc2[nH]c3c(=O)n(/N=C/c4ccc(OC)c(CN5CCCC5)c4)c(C)nc3c2c1	-4.1	66.2*	7.5	11.9	0.3
O=C(Nc1cccc(Cl)c1)c1ccc(S(=O)(=O)NCC2CCCO2)cc1 (stereo unspecified)	-4.4	3.2	-0.2	-4.3	-2.3
Cn1c(N)c(C(=O)COC(=O)c2cc3ccccc3cc2O)c(=O)n(C)c1=O	-19.1	50.7*	2.3	-18.6	4.4
O=C(NC(=Nc1nc2ccccc2o1)NC(=O)c1ccccc1)c1ccccc1	26.3	-0.3	0.8	29.2	1.2
O=C(CNc1ccc2c(c1)OCO2)N/N=C\c1ccccc1Cl	-4.4	50.8*	2.6	-11.6	-2.7
O=C(OCCC12CC3CC(CC(C3)C1)C2)c1ccc(NCc2cc(O)ccc2O)cc1	70.2*	-0.1	12.6	6.1	14.3
O=c1ccc(S(=O)(=O)N2CCCC2)cn1Cc1ccc(Cl)cc1Cl	-7.2	1.9	-0.5	1.4	-0.4
O=C(COC(=O)c1cncc(Br)c1)NC12CC3CC(CC(C3)C1)C2	.	2.2	-1.2	1.6	-1.7
Cc1ccc2c(c1)N(C(=O)CCC(=O)NCCN1CCOCC1)CC(C)O2 (stereo unspecified)	-1.2	4.0	-1.6	1.2	-6.3
CN1OC[C@@H]2CN(C(=O)CCc3ccccc3)[C@H](c3cccc(-c4ccc(C#N)cc4)c3)C[C@@H]21	24.7	1.5	-0.4	-1.4	0.1
O=[N+]([O-])c1cccc(/C=N/Nc2nc(C(Cl)(Cl)Cl)nc3ccccc23)c1	-0.8	0.3	-1.9	-2.4	-0.2
CCC(C)Sc1ccc([C@H]2N[C@@](C)(C(=O)OC)[C@H]3C(=O)N(CC)C(=O)[C@@H]23)cc1OC (stereo partly specified)	-5.0	2.0	-1.4	7.1	0.9
COCCOC(=O)c1[nH]c2c(c1C)C(=O)CC(c1ccc(F)cc1)C2 (stereo unspecified)	-6.9	0.8	-0.4	0.0	-0.1
C/C(=N\S(=O)(=O)c1ccc(C)cc1)N(C)C	-4.0	45.0*	0.0	8.9	-2.0
CC[n+]1cc(-c2ccccc2)nc(N2CCOCC2)n1	98.8*	-25.2	-1.5	5.6	-1.9
COc1ccc(NC(=O)N(C)C[C@H]2Oc3c(NC(=O)Cc4ccccc4)cccc3C(=O)N([C@H](C)CO)C[C@@H]2C)cc1	-3.0	-3.2	-0.5	3.7	-0.7
COc1cc([N+](=O)[O-])cc(/C=C2/SC(=S)N(Cc3ccccc3)C2=O)c1O	3.6	64.5*	5.0	-14.0	8.4
Cc1cccc(-n2nc3c(c2NC(=O)c2ccco2)CSC3)c1C	49.7	6.4	3.8	86.5*	2.2
Cc1ccc(CNC(=O)CCS(=O)(=O)c2ccc3c(c2)oc(=O)n3C)cc1	-4.0	-7.5	-1.3	0.9	0.6
O=C(CSc1c2c(nc3ccccc13)CCCC2)NCc1ccco1	-1.4	-1.7	-0.6	0.3	0.3
